For 2 compounds, inhibition, Activity and inhibition in vivo results are on record in ChEMBL document CHEMBL1157101, “A series of alpha-heterocyclic carboxaldehyde thiosemicarbazones inhibit topoisomerase IIalpha catalytic activity” (J Med Chem, 2010).

Each structure is given as a SMILES string. Active and inactive are the calls of the source. The rule behind the calls is not given here.

Data set [1] deals with Nucleic Acid. In words: Inhibition of Fenton's reaction mediated DNA strand break in Escherichia coli pBR322 at 0.1 to 1 uM by gel electrophoresis. The data set is classed as nucleic-acid assay. The gist of the method:
(§1)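 pBR322 (0.2 μg) incubated 30 min at room temperature in 13 mM Hepes pH 7.2 with 1 mM H2O2 and 10 μM FeSO4 plus compound. Run on 1% agarose containing 0.1 μg/mL ethidium bromide at 90 V for 60 min. Bands quantified; % supercoiled = 1.4SC/(L+OC+1.4SC)×100.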

Data set [2] relates to HT-29. In words: Cell cycle arrest in nocodazole pretreated human HT-29 cells assessed as accumulation at M phase at 10 uM after 24 hrs. The data set is classed as functional, cell-based. The method, boiled down:
(§2)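 HT-29 cells stained with propidium iodide; cell-cycle distribution determined by flow cytometry.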

The subject of data set [3] is HT-29. In words: Cell cycle arrest in nocodazole pretreated human HT-29 cells assessed as accumulation at M phase at 5 uM after 24 hrs. The data set is classed as functional, cell-based. The method, boiled down: as §2
Data set [4] deals with Nucleic Acid. In words: Inhibition of Fenton's reaction mediated DNA strand break in Escherichia coli pBR322 at 1 to 100 uM by gel electrophoresis. Format: nucleic-acid assay. The gist of the method: as §1
Data set [5] deals with Nucleic Acid. Nature of the data set: Inhibition of Fenton's reaction mediated DNA strand break in Escherichia coli pBR322 by gel electrophoresis. Format: nucleic-acid assay. The gist of the method:
as §1

The target in data set [6] is DNA topoisomerase 2-alpha (Homo sapiens, UniProt P11388). Nature of the data set: Inhibition of human topoisomerase 2alpha-mediated relaxation of pBR322 up to 125 uM.
DNA topoisomerase 2-alpha, sequence (P11388 whole entry): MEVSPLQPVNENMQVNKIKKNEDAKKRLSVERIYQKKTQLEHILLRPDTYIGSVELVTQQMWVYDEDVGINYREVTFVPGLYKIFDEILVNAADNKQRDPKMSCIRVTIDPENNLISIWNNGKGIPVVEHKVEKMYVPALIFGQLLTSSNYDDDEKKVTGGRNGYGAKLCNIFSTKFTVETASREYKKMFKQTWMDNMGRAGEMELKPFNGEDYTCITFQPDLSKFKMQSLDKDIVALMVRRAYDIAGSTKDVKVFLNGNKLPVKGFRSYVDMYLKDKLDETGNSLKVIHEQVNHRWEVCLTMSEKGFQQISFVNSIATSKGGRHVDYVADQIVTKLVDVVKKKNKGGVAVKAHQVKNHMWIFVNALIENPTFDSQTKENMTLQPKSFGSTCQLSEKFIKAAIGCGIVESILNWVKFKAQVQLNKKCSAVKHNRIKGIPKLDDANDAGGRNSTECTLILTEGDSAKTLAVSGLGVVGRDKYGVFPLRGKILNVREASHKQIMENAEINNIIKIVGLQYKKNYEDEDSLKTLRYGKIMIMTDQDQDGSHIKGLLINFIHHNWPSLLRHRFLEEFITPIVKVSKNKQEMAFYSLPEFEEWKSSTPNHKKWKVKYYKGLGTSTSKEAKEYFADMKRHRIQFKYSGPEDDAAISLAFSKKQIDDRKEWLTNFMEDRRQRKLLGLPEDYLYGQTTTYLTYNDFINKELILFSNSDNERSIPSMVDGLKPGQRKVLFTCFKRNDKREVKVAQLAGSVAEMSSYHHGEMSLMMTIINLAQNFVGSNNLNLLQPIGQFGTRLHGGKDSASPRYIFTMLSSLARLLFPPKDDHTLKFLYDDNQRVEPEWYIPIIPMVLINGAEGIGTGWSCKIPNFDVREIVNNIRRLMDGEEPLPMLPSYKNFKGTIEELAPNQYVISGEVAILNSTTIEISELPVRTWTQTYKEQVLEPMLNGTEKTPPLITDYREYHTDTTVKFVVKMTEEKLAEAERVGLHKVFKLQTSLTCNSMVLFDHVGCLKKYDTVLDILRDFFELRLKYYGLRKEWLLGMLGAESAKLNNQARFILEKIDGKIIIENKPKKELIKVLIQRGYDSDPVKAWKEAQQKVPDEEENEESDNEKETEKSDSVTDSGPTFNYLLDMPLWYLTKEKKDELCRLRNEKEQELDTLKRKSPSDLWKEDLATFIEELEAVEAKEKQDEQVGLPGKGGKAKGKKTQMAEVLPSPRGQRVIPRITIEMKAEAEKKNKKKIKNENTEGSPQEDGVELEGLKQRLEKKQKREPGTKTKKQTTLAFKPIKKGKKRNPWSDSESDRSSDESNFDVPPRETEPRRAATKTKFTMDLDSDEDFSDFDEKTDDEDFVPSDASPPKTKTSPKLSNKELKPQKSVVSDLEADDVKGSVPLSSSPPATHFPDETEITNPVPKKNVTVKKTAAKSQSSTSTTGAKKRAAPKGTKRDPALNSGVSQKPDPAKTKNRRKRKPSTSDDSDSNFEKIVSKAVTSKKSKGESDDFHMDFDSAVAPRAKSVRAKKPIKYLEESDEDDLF
The subject of data set [7] is CCRF S-180. Nature of the data set: Antitumor activity against mouse S180 cells transplanted in Kunming mouse assessed as inhibition of tumor growth at 50 mg/kg/day, iv for 2 days. Format: functional. As to conditions: CCRF S-180, 48 h. The gist of the method:
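Female Kunming mice, 7 weeks old, 18-22 g, were inoculated sc in the right armpit with S-180 sarcoma. Dosing started the next day: the drug iv, vehicle controls normal saline. After treatment, mice were killed, and solid tumors were excised and weighed. Inhibitory rate (%) = (mean control tumor weight − mean treated tumor weight)/mean control tumor weight × 100.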

Data set [8] deals with Mus musculus. In words: Toxicity in Kunming mouse bearing mouse S180 cells assessed as change in body weight at 50 mg/kg/day, ip for 2 days (reference value: 18.1 g). The data set is classed as organism-based, CCRF S-180. The arrangement: route intraperitoneal. As to conditions: in vivo, 48 h.

Consider `CC(=O)N(O)CCCCCNC(=O)CCC(=O)N(O)CCCCCNC(=O)CCC(=O)N(O)CCCCCN`, for which the inhibition entry in data set [1] and in data set [4] was “Active” throughout. The outcome in data set [2] and in data set [3] was Active. For the same compound, the inhibition result in data set [5] is “Dose-dependent effect”. Also, the inhibition entry in data set [6] is “inactive”.

In general, inhibition in vivo refers to the share of the control response that was lost under treatment. For `O=c1[nH]cc(F)c(=O)[nH]1` [FLUOROURACIL], the inhibition in vivo at 50 mg/kg/day in data set [7] stood at 80.7%. For the same compound, the Activity in data set [8] is 27.5 g.
